In the library only some 2.3% were active in any assay of this set; here they are far more common.
TRPC6 inh – blocks the mouse TRPC6 cation channel | Q61143 | HEK293-TRPC6, membrane potential dye, ACh-evoked depolarization; stronger effect = lower value | B-score at 10 µM | hit rate 1.1% among 310,000 | AID 2553;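 active = B-score under library mean minus 3 SD, initial fluorescence not abnormally high, positive integrated signal ratio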;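 note: B-score derived from integrated fluorescence ratio over the kinetic read; more negative B-score means stronger inhibition of depolarization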
Target sequence (Q61143 whole entry, looked up): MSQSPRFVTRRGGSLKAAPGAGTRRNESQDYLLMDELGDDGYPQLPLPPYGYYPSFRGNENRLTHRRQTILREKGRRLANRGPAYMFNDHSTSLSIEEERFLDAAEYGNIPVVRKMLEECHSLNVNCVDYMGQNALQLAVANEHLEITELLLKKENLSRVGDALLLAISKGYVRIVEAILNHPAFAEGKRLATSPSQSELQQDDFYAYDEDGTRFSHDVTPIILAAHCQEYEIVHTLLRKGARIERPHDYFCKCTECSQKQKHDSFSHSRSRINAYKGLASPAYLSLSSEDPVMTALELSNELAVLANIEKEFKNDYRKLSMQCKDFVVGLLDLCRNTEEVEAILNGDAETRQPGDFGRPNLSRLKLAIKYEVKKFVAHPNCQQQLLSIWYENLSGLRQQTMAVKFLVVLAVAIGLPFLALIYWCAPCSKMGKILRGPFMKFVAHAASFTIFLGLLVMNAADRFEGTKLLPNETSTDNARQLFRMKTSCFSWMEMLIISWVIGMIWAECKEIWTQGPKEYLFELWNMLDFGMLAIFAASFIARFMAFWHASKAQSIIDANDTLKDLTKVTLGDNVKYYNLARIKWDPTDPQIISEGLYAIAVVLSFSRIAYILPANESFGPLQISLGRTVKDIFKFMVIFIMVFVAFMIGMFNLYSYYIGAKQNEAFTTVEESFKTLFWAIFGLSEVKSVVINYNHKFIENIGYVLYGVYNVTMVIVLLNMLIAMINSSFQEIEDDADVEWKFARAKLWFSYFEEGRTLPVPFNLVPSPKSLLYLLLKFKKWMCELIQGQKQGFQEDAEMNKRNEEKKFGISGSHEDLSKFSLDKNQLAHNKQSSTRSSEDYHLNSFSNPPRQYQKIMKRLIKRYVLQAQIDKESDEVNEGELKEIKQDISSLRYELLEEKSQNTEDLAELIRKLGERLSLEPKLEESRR
TRPC4 act – TRPC4 (mouse) channel activation; B-score at 10 µM; HEK293 TRPC4beta/mu-opioid, Fluo4 calcium fluorescence; stronger effect = higher value; hit rate 0.49% among 310,000;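 active = B-score above 5 SD of library B-scores, and initial fluorescence ratio not above library mean plus 5 SD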;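 note: positive B-score marks a calcium rise read as TRPC4 activation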
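system = HEK293 cells stably co-expressing mouse TRPC4beta and mu-opioid receptor | schedule = Fluo4 dye loading 45 min at room temperature, 110 s recording | measure = B-scored integrated calcium fluorescence ratio | signal = Fluo4 calcium-sensitive dye fluorescence, kinetic, 1 Hz baseline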
TRPC4 potent – TRPC4 (mouse) allosteric potentiation. Q9QUQ5. HEK293 TRPC4beta/mu-opioid, DAMGO EC20, Fluo-4 Ca2+ flux; stronger effect = higher value. B-score at 10 µM. hit rate 0.42% among 310,000. AID 2227;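 active = B-score of calcium response area above 5 SD of library B-scores, with initial fluorescence ratio within 5 SD of library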;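 note: B-score of integrated fluorescence ratio over time as area under calcium response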
TRPC6 activator – mouse TRPC6 channel activation | Q61143 | HEK293-TRPC6 membrane potential dye fluorescence; stronger effect = higher value | B-score at 10 µM | hit rate 0.13% among 310,000 | AID 2550;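 active = B-score of the integrated fluorescence ratio above library mean plus 3 SD, and starting fluorescence ratio within library mean plus 5 SD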;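 note: higher score means more depolarization so channel activation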
TRPC4 inh – blocks the mouse TRPC4 cation channel. Q9QUQ5. HEK293 TRPC4beta/mu-opioid, DAMGO-evoked Fluo4 calcium flux; stronger effect = lower value. B-score at 10 µM. hit rate 0.39% among 300,000. AID 2247;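 active = B-score over 3 SD under the library average, no early fluorescence shift, positive overall ratio signal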
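Assay system: TRPC4beta/mu-opioid receptor HEK293 cell line; compound dosing: single concentration per test compound; detection: Fluo4 Ca2+ flux fluorescence; evaluation: per-well B score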
TRPC4 sel inh 2 – second selectivity test of TRPC6 inhibitors: effect on mouse TRPC4. shares compounds with TRPC6 inh. HEK293 TRPC4/MOR, membrane potential dye fluorescence; channel activated by saturating DAMGO dose. AID 2776. hit rate 42% among 920. inhibition, % at 10 µM;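 active = compounds whose fluorescence signal differed from control wells by over 3 SD, either direction, in both duplicate plates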
TRPC4 spec – selectivity of TRPC6 inhibitors: effect on mouse TRPC4; shares compounds with TRPC6 inh; HEK293 TRPC4/mu-opioid, membrane potential fluorescence; activity change, negative = inhibition, % at 10 µM; hit rate 61% among 920;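 active = rise or fall in signal beyond 3 SD of buffer-only wells in both replicate plates, either sign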;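 note: integrated kinetic ratio of fluorescence range over baseline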
HEK293 MPD ctr 2-1 – parental HEK293 nonspecific activity of TRPC6 inhibitors, second screen | shares compounds with TRPC6 inh | parental HEK293 membrane potential dye fluorescence; maximal acetylcholine challenge after compound addition | signal change vs control, % at 10 µM | hit rate 31% among 920;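 active = membrane potential signal moving either way by over 3 SD of the maximum-effect control, in both duplicate plates, meaning non-specific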
HEK293 MPD ctr-1 – counter-screen for TRPC6 inhibitors: effect in parental HEK293 cells. hit rate 60% among 920. membrane potential signal change, % at 10 µM. shares compounds with TRPC6 inh. parental HEK293 membrane potential dye fluorescence. AID 2780;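 active = membrane potential signal shifting up or down by more than 3 SD of buffer-only wells, on both duplicate plates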
HEK293 MPD ctr-2 – checks TRPC6 modulator effects in parental HEK293 cells | membrane potential dye fluorescence | hit rate 51% among 2,400 | AID 488924 | shares compounds with TRPC6 inh | membrane potential signal change, % at 10 µM;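 active = membrane potential signal moves up or down beyond 5 SD from buffer-only wells, on both duplicate plates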
HEK293 MPD ctr 2-2 – second check of TRPC6 modulator effects in parental HEK293 cells; membrane potential dye fluorescence; after compound, maximal acetylcholine stimulation; AID 488926; shares compounds with TRPC6 inh; inhibition, % at 10 µM; hit rate 14% among 2,400;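 active = membrane potential signal drops by more than 5 SD from the mean control signal, in both duplicate plates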;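 note: plate controls were acetylcholine ECmax control wells for no effect and buffer only wells for full effect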
TRPC4/MOR mod – tests whether TRPC6 modulators also affect mouse TRPC4; shares compounds with TRPC6 inh; HEK293 TRPC4/mu-opioid, membrane potential fluorescence; percent change from control (negative = decrease, positive = increase), % at 10 µM; hit rate 69% among 2,400; AID 488927;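 active = membrane potential signal moved up or down beyond 5 SD of buffer control wells, in both duplicate plates, actives on both sides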;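 note: plate controls were assay buffer wells for no effect and DAMGO maximal-effect wells for full effect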
TRPC4/MOR inh 2 – second selectivity test of TRPC6 modulators against mouse TRPC4 | AID 488928 | inhibition, % at 10 µM | hit rate 55% among 2,400 | HEK293 TRPC4/mu-opioid, membrane potential dye fluorescence; stimulated with maximal-effect DAMGO | shares compounds with TRPC6 inh;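 active = drop in membrane potential signal beyond 5 SD of the control wells in both duplicate plates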;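 note: TRPC4 counter screen for TRPC6 hits run under conditions tuned for TRPC6 not TRPC4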
TRPC6 block conf – mouse TRPC6 inhibitor confirmation. hit rate 43% among 3,300. inhibition, % at 10 µM. HEK293-TRPC6, membrane potential dye, ACh-evoked depolarization. shares compounds with TRPC6 inh;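 active = fluorescence ratio falls more than 5 SD below the full-stimulation control mean, in both duplicate runs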;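 note: integrated fluorescence ratio of peak minus minimum over baseline after agonist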
TRPC6 act conf – mouse TRPC6 activator confirmation. shares compounds with TRPC6 inh. HEK293-TRPC6 membrane potential dye fluorescence, FDSS. activation, % at 10 µM. hit rate 11% among 2,800. AID 488961;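 active = ratio signal rise beyond 5 SD above unstimulated control wells' mean, seen in both duplicate runs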;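 note: plate controls were buffer EC0 wells for no effect and acetylcholine ECmax response for full effect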
* hit, by the source's call; i = inactive; nt = not tested or not shown.

SMILES | TRPC6 inh | TRPC4 act | TRPC4 potent | TRPC6 activator | TRPC4 inh | TRPC6 block conf | TRPC6 act conf | others
COC(=O)[C@@]12CCCCN1[C@H](c1ccc(-c3cccc(Cl)c3)cc1)[C@H]1C(=O)N(C)C(=O)[C@H]12 | i | i | i | i | i | nt | nt
O=C(c1ccccc1[N+](=O)[O-])N1CC2C3C=CC(C3)C2C1 (stereo not drawn) | -5.5* | i | i | i | i | i | i | HEK293 MPD ctr-2=i;HEK293 MPD ctr 2-2=i;TRPC4/MOR mod=i;TRPC4/MOR inh 2=i
CS(=O)(=O)N1CCC(C(=O)Nc2ccc(F)cc2)CC1 | i | i | i | i | i | nt | nt
CCCCN1C(=O)NC(c2ccc(OC)cc2)C(C(=O)OCc2ccccc2)=C1C (stereo not drawn) | i | i | i | i | i | nt | nt
CC(C)Oc1ccc(C(CCN)C2CCCCC2)cc1 (stereo not drawn) | -6.7* | i | i | i | i | i | i | TRPC4 sel inh 2=51%*;TRPC4 spec=i;HEK293 MPD ctr 2-1=i;HEK293 MPD ctr-1=i
CCC(C)c1ccc(OCc2ccc(C(=O)O)o2)cc1 (stereo not drawn) | i | i | i | i | i | nt | nt
CCOC(=O)/C(=N\O)C1=NC(C)(C)Cc2ccccc21 | i | i | i | i | i | nt | nt
CCOC(=O)Cn1c(C)cc(=O)c2cccc(C)c21 | -7.7* | i | i | i | i | i | i | HEK293 MPD ctr-2=-270%*;HEK293 MPD ctr 2-2=i;TRPC4/MOR mod=-44%*;TRPC4/MOR inh 2=40%*
Cc1ccc(S(=O)(=O)n2ccc3c2CCCC3=O)cc1 | -5.1* | i | i | i | i | 88%* | nt | HEK293 MPD ctr-2=334%*;HEK293 MPD ctr 2-2=166%*;TRPC4/MOR mod=76%*;TRPC4/MOR inh 2=48%*
O=c1c2ccccc2ncn1-c1ccc([N+](=O)[O-])cc1[N+](=O)[O-] | i | i | i | i | i | nt | nt
Cc1cc2nc(SCC(=O)Nc3ccccc3C(=O)O)[nH]c2cc1C | i | i | i | i | i | nt | nt
COc1ccc(C2=NOC(Cn3nc(C(=O)NCc4ccco4)cc3-c3ccccc3)C2)cc1 (stereo not drawn) | i | i | i | i | i | nt | nt
Cc1ccc(C(CC(=O)NCCCN(C)C)c2ccc(OC(C)C)cc2)cc1 (stereo not drawn) | i | i | i | i | i | nt | nt
COc1ccccc1C1C2=C(CCCC2=O)N(CC(=O)O)C2=C1C(=O)CCC2 | i | i | i | i | i | nt | nt
c1ccc(Nc2nc(N3CCCCC3)nc(N3CCNCC3)n2)cc1 | -5.6* | i | 30* | i | i | 55%* | nt | HEK293 MPD ctr-2=i;HEK293 MPD ctr 2-2=i;TRPC4/MOR mod=14%*;TRPC4/MOR inh 2=58%*
